Test results as given in ChEMBL document CHEMBL1914430, “Synthesis of some new 1,3,5-trisubstituted pyrazolines bearing benzene sulfonamide as anticancer and anti-inflammatory agents” (Bioorg Med Chem Lett, 2011).

Columns and labels:
Assay type in all cases: functional
PC-3 = experiment: Anticancer activity against human PC3 cells after 48 hrs; conditions: PC-3, 48 h
Procedure, shortened: (§1)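 NCI 60-line panel protocol with a 48 h incubation. Per line: GI50 = concentration giving 50% decrease in net cell growth; TGI = total growth inhibition; LC50 = net 50% loss of initial cells. When the level was not reached or was exceeded, the value is given as greater or less than the highest or lowest concentration tested.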

786-0 = experiment: Anticancer activity against human 786-0 cells after 48 hrs; conditions: 786-0, 48 h
Procedure, shortened: (§2)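 NCI Drug Evaluation Branch 60-cell-line screen across leukemia, melanoma, lung, colon, CNS, ovarian, renal, prostate and breast panels. The incubation period is 48 h. Parameters are derived from dose–response data: GI50 is the concentration giving 50% decrease in net growth, TGI is total growth inhibition, and LC50 is net 50% loss of initial cells. Values beyond the tested range are reported as greater or less than the maximum or minimum concentration.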

MDA-MB-231 = experiment: Anticancer activity against human MDA-MB-231 cells after 48 hrs; conditions: MDA-MB-231, 48 h; procedure, shortened: as §2
U-251 = experiment: Anticancer activity against human U251 cells after 48 hrs; conditions: U-251, 48 h
Procedure, shortened: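 NCI ~60 human tumour cell line panel with a 48 h incubation. GI50 is the concentration giving a 50% fall in net growth, TGI gives total growth inhibition, and LC50 gives a net 50% loss of initial cells. An effect not reached or exceeded is reported as greater or less than the highest or lowest concentration tested.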

HOP-92 = experiment: Anticancer activity against human HOP92 cells after 48 hrs; conditions: HOP-92, 48 h; procedure, shortened: as §2
SF-268 = experiment: Anticancer activity against human SF268 cells after 48 hrs; conditions: SF-268, 48 h; procedure, shortened: as §1
NCI-H460 = experiment: Anticancer activity against human NCI-H460 cells after 48 hrs; conditions: NCI-H460, 48 h; procedure, shortened: as §1
NCI-H226 = experiment: Anticancer activity against human NCI-H226 cells after 48 hrs; conditions: NCI-H226, 48 h; procedure, shortened: as §1
OVCAR-8 = experiment: Anticancer activity against human OVCAR8 cells after 48 hrs; conditions: OVCAR-8, 48 h; procedure, shortened: as §1
MOLT-4 = experiment: Anticancer activity against human MOLT4 cells after 48 hrs; conditions: MOLT-4, 48 h; procedure, shortened: as §1
OVCAR-5 = experiment: Anticancer activity against human OVCAR5 cells after 48 hrs; conditions: OVCAR-5, 48 h; procedure, shortened: as §1
SNB-75 = experiment: Anticancer activity against human SNB75 cells after 48 hrs; conditions: SNB-75, 48 h; procedure, shortened: as §1
CCRF-CEM = experiment: Anticancer activity against human CCRF-CEM cells after 48 hrs; procedure, shortened: as §2
HT-29 = experiment: Anticancer activity against human HT-29 cells after 48 hrs; conditions: HT-29, 48 h; procedure, shortened: as §2
SK-MEL-5 = experiment: Anticancer activity against human SK-MEL-5 cells after 48 hrs; conditions: SK-MEL-5, 48 h; procedure, shortened: as §1
SW-620 = experiment: Anticancer activity against human SW620 cells after 48 hrs; conditions: SW-620, 48 h; procedure, shortened: as §1
MDA-MB-435 = experiment: Anticancer activity against human MDA-MB-435 cells after 48 hrs; conditions: MDA-MB-435, 48 h; procedure, shortened: as §2
DU-145 = experiment: Anticancer activity against human DU145 cells after 48 hrs; conditions: DU-145, 48 h; procedure, shortened: as §2
OVCAR-4 = experiment: Anticancer activity against human OVCAR4 cells after 48 hrs; conditions: OVCAR-4, 48 h; procedure, shortened: as §1
NCI/ADR-RES = experiment: Anticancer activity against human NCI/ADR-RES cells after 48 hrs; procedure, shortened: as §1
ACHN = experiment: Anticancer activity against human ACHN cells after 48 hrs; procedure, shortened: as §2
[1] = Anticancer activity against human Hs 578T cells after 48 hrs; procedure, shortened: as §2
LOX IMVI = experiment: Anticancer activity against human LOXIMVI cells after 48 hrs; procedure, shortened: as §2
SR = experiment: Anticancer activity against human SR cells after 48 hrs; procedure, shortened: as §1
MDA-MB-468 = experiment: Anticancer activity against human MDA-MB-468 cells after 48 hrs; conditions: MDA-MB-468, 48 h; procedure, shortened: as §2
HL-60(TB) = experiment: Anticancer activity against human HL-60(TB) cells after 48 hrs; conditions: HL-60, 48 h
Procedure, shortened: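 NCI 60-cell-line panel protocol: cells exposed to compound for 48 h. Initial one-dose screen at 10⁻⁵ M. GI50 = concentration giving 50% decrease in net cell growth. TGI = concentration giving total growth inhibition. LC50 = concentration giving net 50% loss of initial cells at the end of incubation. A value not reached or exceeded is reported as greater or less than the highest or lowest concentration tested.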

HCC 2998 = experiment: Anticancer activity against human HCC2998 cells after 48 hrs; conditions: HCC 2998, 48 h; procedure, shortened: as §2
RPMI-8226 = experiment: Anticancer activity against human RPMI8226 cells after 48 hrs; conditions: RPMI-8226, 48 h; procedure, shortened: as §1
IGROV-1 = experiment: Anticancer activity against human IGROV1 cells after 48 hrs; conditions: IGROV-1, 48 h; procedure, shortened: as §2
[2] = read-out: LC50 (the source's name)

## Cc1cc(O)c(C2=NN(c3ccc(S(N)(=O)=O)cc3)C(/C=C/c3ccccc3)C2)cc1Cl (configuration not stated)
PC-3
  GI50: 3.15 µM
  TGI: 11.5 µM
PC-3; [2]
  CC50: 34 µM
786-0
  GI50: 4.09 µM
  TGI: 12.5 µM
786-0; [2]
  CC50: 35.3 µM
MDA-MB-231
  GI50: 4.56 µM
  TGI: 16.3 µM
MDA-MB-231; [2]
  CC50: 40.8 µM
U-251
  GI50: 3.79 µM
  TGI: 15.6 µM
U-251; [2]
  CC50: 39.5 µM
HOP-92
  GI50: 2.36 µM
  TGI: 8.48 µM
HOP-92; [2]
  CC50: 34 µM
SF-268
  GI50: 5.63 µM
  LC50 (concentration killing 50% of initial cells): 46.7 µM
  TGI: 19.5 µM
NCI-H460
  GI50: 4.03 µM
  LC50 (50% lethal concentration): 41.3 µM
  TGI: 17 µM
NCI-H226
  GI50: 5.21 µM
  TGI: 19.2 µM
NCI-H226; [2]
  CC50: 51.8 µM
OVCAR-8
  GI50: 3.03 µM
  TGI: 20.2 µM
OVCAR-8; [2]
  CC50: 91.7 µM
MOLT-4
  GI50: 17.7 µM
  LC50: > 100 µM
  TGI: 73.7 µM
OVCAR-5
  GI50: 3.18 µM
  LC50: 38.3 µM
  TGI: 14.7 µM
SNB-75
  GI50: 3.39 µM
  TGI: 16.1 µM
SNB-75; [2]
  CC50: 44.4 µM
CCRF-CEM
  GI50: 17.7 µM
  LC50 (concentration causing net 50% loss of initial cells): > 100 µM
  TGI: 50 µM
HT-29
  GI50: 3.73 µM
  TGI: 14.7 µM
HT-29; [2]
  CC50: 38.3 µM
SK-MEL-5
  GI50: 4.23 µM
  LC50: 40.5 µM
  TGI: 16.4 µM
SW-620
  GI50: 11.7 µM
  TGI: 31.3 µM
SW-620; [2]
  CC50: 84 µM
MDA-MB-435
  GI50: 8.87 µM
  TGI: 24 µM
MDA-MB-435; [2]
  CC50: 59.5 µM
DU-145
  GI50: 14.1 µM
  LC50 (concentration causing net 50% loss of initial cells): > 100 µM
  TGI: 38.6 µM
OVCAR-4
  GI50: 3.74 µM
  LC50: 48.6 µM
  TGI: 18.9 µM
NCI/ADR-RES
  GI50: 9.26 µM
  TGI: 22.7 µM
NCI/ADR-RES; [2]
  CC50: 53 µM
ACHN
  GI50: 5.27 µM
  TGI: 21.9 µM
ACHN; [2]
  CC50: 67.2 µM
[1]
  GI50: 12.3 µM
  TGI: 49.7 µM
[1]; [2]
  CC50: > 100 µM
LOX IMVI
  GI50: 3.94 µM
  TGI: 16.2 µM
LOX IMVI; [2]
  CC50: 40.3 µM
SR
  GI50: 12.7 µM
  LC50 (concentration killing 50% of initial cells): 89.7 µM
  TGI: 33.8 µM
MDA-MB-468
  GI50: 3.94 µM
  TGI: 13.8 µM
MDA-MB-468; [2]
  CC50: 37.2 µM
HL-60(TB)
  GI50: 68.3 µM
  LC50: > 100 µM
  TGI: 100 µM
HCC 2998
  GI50: 9.89 µM
  LC50 (net 50% loss of initial cells): 92.5 µM
  TGI: 30.3 µM
RPMI-8226
  GI50: 4.95 µM
  LC50 (concentration for net 50% loss of initial cells): 0.575 µM
  TGI: 20.6 µM
IGROV-1
  GI50: 4.32 µM
  LC50 (net 50% loss of initial cells): 68.7 µM
  TGI: 19.8 µM
